# Experimental data from ChEMBL document CHEMBL4177580, “New 5-HT1A, 5HT2A and 5HT2C receptor ligands containing a picolinic nucleus: Synthesis, in vitro and in vivo pharmacological evaluation” (Bioorg Med Chem, 2017).
# Active and inactive are the calls of the source.
# How the values were obtained:
# Mus musculus [1] = test: Inhibition of 8-OH-DPAT-induced hypothermia in Swiss albino mouse at 30 mg/kg, ip measured after 120 mins post dose co-treated with 8-OH-DPAT; type: functional, organism-based
# In short: (§1)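 Normothermic male Swiss mice; rectal thermistor readings over 180 min. Baseline is the mean of readings 60 and 30 min before dosing; readings at 30, 60, 90, 120 min post-injection; Δt = tf − ti. Test compounds i.p. (DMSO/methylcellulose); 8-OH-DPAT (5 mg/kg) and WAY 100635 (0.1 mg/kg) s.c. in water. Two-way ANOVA, Bonferroni.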
# Rattus norvegicus [2] = test: In-vivo 5-HT1A receptor agonist activity in Wistar rat assessed as induction of lower lip retraction by measuring lower lip retraction score at 30 mg/kg, ip dosed 15 mins before test (reference value: 0.0 +/- 0.0)
# [3] = biological target: 5-hydroxytryptamine receptor 2A (Rattus norvegicus, UniProt P14842); test: Displacement of [3H]ketanserin from serotonin 5-HT2A receptor in Sprague-Dawley rat brain cortex homogenates incubated for 15 mins by liquid scintillation spectrometry
# Rattus norvegicus [4] = test: In-vivo 5-HT1A receptor agonist activity in Wistar rat assessed as induction of lower lip retraction by measuring lower lip retraction score at 1 mg/kg, ip dosed 15 mins before test co-treated with 0.3 mg/kg, ip WAY100635
# Mus musculus [5] = test: Induction of hypothermia in normothermic Swiss albino mouse assessed as reduction in body temperature at 30 mg/kg, ip measured after 120 mins post dose; type: functional, organism-based; in short: as §1
# [6] = biological target: T1, 5-hydroxytryptamine receptor 1A (Rattus norvegicus, UniProt P19327); test: Displacement of [3H]-8-OH-DPAT from serotonin 5-HT1A receptor in Sprague-Dawley rat brain cortex homogenates incubated for 30 mins by liquid scintillation spectrometry
# T1 sequence (P19327 whole entry): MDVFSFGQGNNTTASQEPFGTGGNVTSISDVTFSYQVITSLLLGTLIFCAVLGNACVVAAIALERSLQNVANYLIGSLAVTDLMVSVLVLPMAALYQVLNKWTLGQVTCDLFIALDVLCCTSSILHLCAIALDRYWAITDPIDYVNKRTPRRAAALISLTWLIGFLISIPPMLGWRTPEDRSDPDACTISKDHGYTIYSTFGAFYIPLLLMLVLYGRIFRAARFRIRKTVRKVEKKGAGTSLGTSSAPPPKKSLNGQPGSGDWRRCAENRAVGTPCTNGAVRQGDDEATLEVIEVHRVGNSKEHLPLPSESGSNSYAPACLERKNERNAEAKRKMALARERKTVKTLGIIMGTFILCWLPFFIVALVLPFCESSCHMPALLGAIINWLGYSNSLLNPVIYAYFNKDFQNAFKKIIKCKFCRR
# Rattus norvegicus [7] = test: In-vivo 5-HT1A receptor antagonist activity in Wistar rat assessed as reduction in 8-OH-DPAT-stimulated induction of lower lip retraction by measuring lower lip retraction score at 30 mg/kg, ip dosed 15 mins before test (reference value: 2.875 +/- 0.08183)
# Mus musculus [8] = test: Toxicity in Swiss albino mouse assessed as reduction in spontaneous locomotor activity at 15 mg/kg, ip dosed 60 mins before test; type: organism-based; conditions: in vivo, 1 h
# In short: (§2)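 Spontaneous locomotion: mice dosed i.p. 60 min before being placed individually in an actometer for 30 min. Distance travelled read at 6 and 30 min. Cages cleaned with 70% ethanol between animals. One-way ANOVA with Dunnett's; mean ± SEM of one experiment.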
# Mus musculus [9] = test: Toxicity in Swiss albino mouse assessed as effect on motor coordination at 3.75 to 15 mg/kg, ip dosed 60 mins before test by Chimney test; type: organism-based; conditions: in vivo, 1 h
# In short: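 Chimney test in male Swiss mice after i.p. dosing 60 min earlier: impairment defined as failure to climb backwards up a tube (3 cm inner diameter, 25 cm long) within 60 s. Animals pre-trained once daily for 3 days. One-way ANOVA with Dunnett's.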
# Mus musculus [10] = test: Antidepressant-like activity in Swiss albino mouse assessed as reduction in immobility time at 15 mg/kg, ip dosed 1 hr before test by forced swimming test; type: functional, organism-based
# In short: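 Male Swiss albino mice (18-24 g). The reference drug was diluted in saline and given ip (10 ml/kg) 1 h before testing. Each mouse swam for 6 min in a cylinder (25 cm high, 10 cm diameter) holding 10 cm of water at 23-25°C. Immobility was timed over the last 4 min. Data are mean ± SEM, analysed by one-way ANOVA with Dunnett's test.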
# Mus musculus [11] = test: Toxicity in Swiss albino mouse assessed as reduction in spontaneous locomotor activity at 7.5 mg/kg, ip dosed 60 mins before test; type: organism-based; conditions: in vivo, 1 h; in short: as §2
# Mus musculus [12] = test: Antidepressant-like activity in Swiss albino mouse assessed as reduction in immobility time at 7.5 mg/kg, ip dosed 1 hr before test by forced swimming test; type: functional, organism-based
# In short: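 Male Swiss albino mice (18–24 g), compound i.p. in 0.1% DMSO/0.5% methylcellulose 1 h pre-test. Porsolt swim: cylinder 25 cm high, 10 cm diameter, 10 cm water at 23–25°C, 6 min session; immobility scored over last 4 min. Blind observer; one-way ANOVA with Dunnett's; mean ± SEM.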
# Mus musculus [13] = test: Anxiolytic-like activity in Swiss albino mouse assessed as increase in time spent in open arms at 3.75 to 15 mg/kg measured for 5 mins test period by elevated plus maze test; type: functional, organism-based
# [14] = biological target: T2, 5-hydroxytryptamine receptor 2C (Rattus norvegicus, UniProt P08909); test: Displacement of [3H]mesulergine from serotonin 5-HT2C receptor in Sprague-Dawley rat brain cortex homogenates incubated for 15 mins by liquid scintillation spectrometry
# T2 sequence (P08909 whole entry): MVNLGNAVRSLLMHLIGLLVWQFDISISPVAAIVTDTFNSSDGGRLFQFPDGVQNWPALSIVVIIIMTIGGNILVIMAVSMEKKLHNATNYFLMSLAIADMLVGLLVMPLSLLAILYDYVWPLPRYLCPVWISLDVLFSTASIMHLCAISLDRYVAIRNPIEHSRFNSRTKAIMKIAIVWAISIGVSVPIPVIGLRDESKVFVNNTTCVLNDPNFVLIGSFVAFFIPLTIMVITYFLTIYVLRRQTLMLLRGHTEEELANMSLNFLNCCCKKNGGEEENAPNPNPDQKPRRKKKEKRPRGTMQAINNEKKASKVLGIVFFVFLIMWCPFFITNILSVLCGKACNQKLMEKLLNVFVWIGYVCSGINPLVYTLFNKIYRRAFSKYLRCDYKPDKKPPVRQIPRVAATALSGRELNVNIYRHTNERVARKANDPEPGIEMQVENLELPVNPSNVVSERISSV
# Mus musculus [15] = test: Inhibition of 8-OH-DPAT-induced hypothermia in Swiss albino mouse at 0.1 mg/kg, ip measured after 120 mins post dose co-treated with 8-OH-DPAT; type: functional, organism-based
# Rattus norvegicus [16] = test: In-vivo 5-HT1A receptor agonist activity in Wistar rat assessed as induction of lower lip retraction by measuring lower lip retraction score at 0.3 mg/kg, ip dosed 15 mins before test (reference value: 0.0 +/- 0.0)
# Rattus norvegicus [17] = test: In-vivo 5-HT1A receptor antagonist activity in Wistar rat assessed as reduction in 8-OH-DPAT-stimulated induction of lower lip retraction by measuring lower lip retraction score at 0.3 mg/kg, ip dosed 15 mins before test (reference value: 2.875 +/- 0.08183)
# Sequence of 5-hydroxytryptamine receptor 2A (P14842 whole entry): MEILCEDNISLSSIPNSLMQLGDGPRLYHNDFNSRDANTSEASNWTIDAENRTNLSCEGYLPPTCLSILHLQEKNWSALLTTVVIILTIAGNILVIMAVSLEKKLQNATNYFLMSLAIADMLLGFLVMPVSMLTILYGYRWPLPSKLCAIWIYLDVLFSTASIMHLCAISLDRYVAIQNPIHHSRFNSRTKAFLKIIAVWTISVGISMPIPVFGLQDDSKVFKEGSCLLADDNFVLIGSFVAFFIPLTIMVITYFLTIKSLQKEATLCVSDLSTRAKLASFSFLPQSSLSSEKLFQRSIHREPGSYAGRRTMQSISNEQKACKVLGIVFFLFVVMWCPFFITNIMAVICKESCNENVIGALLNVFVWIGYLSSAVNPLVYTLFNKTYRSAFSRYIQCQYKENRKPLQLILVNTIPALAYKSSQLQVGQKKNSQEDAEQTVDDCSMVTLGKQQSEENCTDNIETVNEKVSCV
Ki [3] [µM],Ki [6] [nM],Ki [14] [µM],Structure (SMILES),inhibition (Mus musculus [1]),Activity_index (Rattus norvegicus [2]),Activity (Rattus norvegicus [4]),Activity (Mus musculus [5]),Activity_index (Rattus norvegicus [7]),Activity (Mus musculus [8]),Activity (Mus musculus [9]),Activity (Mus musculus [10]),Activity (Mus musculus [11]),Activity (Mus musculus [12]),Activity (Mus musculus [13]),inhibition (Mus musculus [15]),Activity_index (Rattus norvegicus [16]),Activity_index (Rattus norvegicus [17])
> 10,0.046,> 10,O=C(NCCN1CCN(c2ncccn2)CC1)c1ccccn1,Active,2.714,inactive,inactive,2,Non-Toxic,Non-Toxic,Active,Non-Toxic,Active,Active,,,
,,,"COc1ccccc1N1CCN(CCN(C(=O)C2CCCCC2)c2ccccn2)CC1 [WAY-100,635]",,,,,,,,,,,,Active,0,1.667
